CDK5 inh: CDK5/p35 (human) kinase inhibition; Q00535+Q15078; Recombinant CDK5/p35, ADP-Glo luminescence, 60 min; inhibition, % at 10 µM; hit rate 0.01% among 330,000;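 active = highest replicate inhibition of at least 50% and at least 75% of replicates reaching 50%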
STK33 kinase inh: blocks human STK33 kinase activity | Q9BYT3 | purified STK33, MBP phosphorylation, ADP-Glo luminescence | hit rate 0.073% among 320,000 | inhibition, % at 10 µM | AID 2661;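 active = inhibition at or above 25%, using the most active replicate where run in duplicate; inactive = inhibition below 25%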
GSK3 alpha inh: inhibitors of human GSK-3 alpha kinase. P49840. ADP-Glo luminescence, 60 min. inhibition, % at 10 µM. hit rate 0.1% among 320,000;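 active = more than half of replicates show inhibition above 20%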;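 note: GST-tagged GSK-3 alpha with peptide substrate and 25 µM ATP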
DYRK1A inh: Dyrk1A (rat) kinase inhibition | Q63470 | ADP-Glo luminescence, NFATc1 peptide | inhibition, % at 12.5 µM | hit rate 0.43% among 310,000 | AID 504441; in the data active = inhibition above about 50%
GSK3beta inhib: blocks human GSK3beta kinase activity; activity score (negative = inhibition), % at 10 µM; GST-GSK3beta kinase, ADP-Glo luminescence, 60 min; active compounds read low; P49841; hit rate 0.038% among 300,000;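 active = more than half of replicate wells score below -50%, meaning over 50% inhibition versus plate controls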
Target sequence (P49841 whole entry, looked up): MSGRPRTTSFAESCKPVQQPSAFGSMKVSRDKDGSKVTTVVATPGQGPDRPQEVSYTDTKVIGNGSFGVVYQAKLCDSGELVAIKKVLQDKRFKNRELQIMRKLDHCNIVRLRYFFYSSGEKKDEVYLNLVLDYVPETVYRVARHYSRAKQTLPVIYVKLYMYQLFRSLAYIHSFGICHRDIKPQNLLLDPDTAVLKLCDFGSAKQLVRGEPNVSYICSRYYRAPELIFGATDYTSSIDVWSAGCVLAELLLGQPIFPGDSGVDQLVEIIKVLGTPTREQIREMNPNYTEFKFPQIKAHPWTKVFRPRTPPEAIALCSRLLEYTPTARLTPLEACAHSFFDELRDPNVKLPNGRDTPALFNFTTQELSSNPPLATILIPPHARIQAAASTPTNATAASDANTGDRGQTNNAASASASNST
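Assay system: GST-tagged human GSK3beta kinase, cell-free; Input: 1.6 ng GSK3beta; Medium: Tris/MgCl2 kinase buffer; Timing: 60 min enzyme reaction, room temperature; Signal: ADP-Glo luminescence quantifying ADP generated by kinase; Evaluation: score relative to plate controls; Benchmarks: DMSO neutral wells and GW8510 at 20 µM as positive.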
ADP-Glo artifact: interferes with ADP-Glo luciferase readout without Dyrk1A; shares compounds with DYRK1A inh; 1,300 tested, under 10 active; AID 588348; AC50, µM (highest dose often 12 µM); ADP-Glo luciferase artifact assay, no Dyrk1A, luminescence;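 active = fitted half-maximal dose AC50 no more than ten times the top valid tested dose, with luminescence dropping as dose rises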
Each line names hits and unclear results; the compound was inactive in the other large screens (follow-up assays come after a bar, where shown). Many of the other results were omitted from the sample, so hits are more common in it than they were.

Oc1ccc(/C=N/NC(=S)N/N=C/c2ccc(O)cc2)cc1	STK33 kinase inh 30
CCN(CC)CCNc1ccc(C)c2sc3ccc(O)cc3c(=O)c12	none (no result: STK33 kinase inh, GSK3 alpha inh, GSK3beta inhib)
COC(=O)c1cc(NC(=O)Nc2cccc(Cl)c2)ccc1Cl	DYRK1A inh 53 | ADP-Glo artifact inactive
CCOc1ccc(NC(=S)N(CCc2c(C)[nH]c3ccc(C)cc23)Cc2cccnc2)cc1	none
CC(C)Cn1nc(NC(=O)c2cccs2)c2cc3ccccc3nc21	none
CC1CCC(C(C)C)C2=C1C(C#N)(C#N)C(C#N)(C#N)C(c1ccccc1)N2 (centres undefined)	DYRK1A inh 54 | ADP-Glo artifact inactive
Cc1noc(C(F)(F)F)c1C(=O)NNC(=O)c1cccc(C(F)(F)F)c1	none
COc1cc(O)cc2cc3c(c(O)c12)C(=O)CC(C)(O)O3 (centres undefined)	DYRK1A inh 108 (no result: GSK3beta inhib) | ADP-Glo artifact inactive
CN(C)CCNc1ccc(CO)c2oc3ccc(O)cc3c(=O)c12	DYRK1A inh 52 (no result: STK33 kinase inh, GSK3 alpha inh, GSK3beta inhib) | ADP-Glo artifact inactive
Cc1cc(C(=O)CSc2nncs2)c(C)n1Cc1ccco1	none
O=C(Nc1ccccc1)Oc1cccc(Br)c1	none
O=C1C=C(c2ccc3c(c2)OCO3)CCC1	DYRK1A inh 66 | ADP-Glo artifact inactive
O=C(CSc1ccc(S(=O)(=O)N2CCCCC2)cn1)Nc1ccccc1Br	none (no result: DYRK1A inh, GSK3beta inhib)
CC1=CC2(C)C(C3C(C)=CC2(C)C(=O)C3(C)O)C(C)(O)C1=O (centres undefined)	none (no result: STK33 kinase inh, GSK3 alpha inh, DYRK1A inh, GSK3beta inhib)
N#CCC(N)=C(C#N)C#N	DYRK1A inh 69 | ADP-Glo artifact inactive
Cc1cc(C)cc(S(=O)(=O)c2cn(C)c3cc(N4CCN(C)CC4)c(F)cc3c2=O)c1	none
COC(=O)C1=C(C(=O)OC)C(c2cc(Br)ccc2O)c2sc(=O)[nH]c2S1 (centres undefined)	DYRK1A inh 63 (no result: GSK3beta inhib) | ADP-Glo artifact inactive
Cc1ccc(N(C)S(=O)(=O)c2ccc(-c3cnc(C4CC4)o3)cc2)cc1	none
COc1cc(/C=N/Nc2ccc(C(F)(F)F)cn2)cc(OC)c1O	none (no result: STK33 kinase inh, GSK3 alpha inh)
Cc1ccnc(NC(=O)c2cccc(S(=O)(=O)N3CCN(c4ccccc4)CC3)c2)c1	DYRK1A inh 60.2 | ADP-Glo artifact inactive
CSc1ccc(Cn2nnc(C(=O)NCc3ccccc3)c2N)cc1	none
C=CCOC(=O)C1=C(C)NC(=O)NC1c1ccc(N(C)C)cc1 (centres undefined)	none (no result: DYRK1A inh)
O=C1NC(=O)/C(=C/c2ccc(-c3cc(C(=O)O)ccc3Cl)o2)S1	DYRK1A inh 61 | ADP-Glo artifact inactive
Nc1ccc(C(=O)Nc2nc3ccccc3s2)cc1	DYRK1A inh 56 | ADP-Glo artifact inactive
N#Cc1c(N)nc2c3c(sc(=N)c2c1N)NC(=O)CC3c1c(F)cccc1Cl (centres undefined)	DYRK1A inh 67 | ADP-Glo artifact inactive
CCc1ccc(C(=O)Nc2nc(C)cs2)s1	none
c1cnc2ncc3sccc3c2c1	DYRK1A inh 59.2 | ADP-Glo artifact inactive
COc1cc(/C=N/NC(=O)c2sc(N)c(C#N)c2C)cc(Br)c1O	GSK3 alpha inh 62
Cc1cccc(N2CCN(CCCNC(=O)c3ccc(NC(=O)C4=CSCCO4)cc3)CC2C)c1 (centres undefined)	STK33 kinase inh 46
Nc1[nH]n2c(=O)cc(-c3ccccc3)nc2c1N=Nc1ccc(S(N)(=O)=O)cc1	DYRK1A inh 64.1 | ADP-Glo artifact inactive
COc1ccc(CC(=O)NNC(=O)c2cc(C)oc2C)cc1OC	none (no result: STK33 kinase inh, GSK3 alpha inh)
Clc1c(Cl)c(Cl)c2n[nH]nc2c1Cl	DYRK1A inh 79.8 | ADP-Glo artifact inactive
COc1cccc(Nc2ncnc3ccccc23)c1	DYRK1A inh 73 | ADP-Glo artifact inactive
C(=N\Nc1ncnc2nc[nH]c12)/c1cccs1	DYRK1A inh 66.0 | ADP-Glo artifact inactive
C=C(CN(C)C)C(=O)c1ccc(OC2OC(COC(C)=O)C(OC(C)=O)C(OC(C)=O)C2OC(C)=O)cc1 (centres undefined)	none (no result: STK33 kinase inh, GSK3 alpha inh, GSK3beta inhib)
Clc1cccc(Cc2ccc(Cl)nn2)c1	none
CC(C)C(=O)N1CCN(c2ccc([N+](=O)[O-])c(NC(C)c3ccccc3)c2)CC1 (centres undefined)	none
O=c1c(O)cccc2cc(O)c(O)c(O)c12	DYRK1A inh 81.9 | ADP-Glo artifact inactive
Cc1cccc(CCN(C(=O)c2csnn2)C(C(=O)NC2CCCC2)c2ccco2)c1 (centres undefined)	none

Assay outcomes: PubChem, Broad Institute
